Assay results published in ChEMBL document CHEMBL1128301, “Cephalosporin derivatives of doxorubicin as prodrugs for activation by monoclonal antibody-beta-lactamase conjugates” (J Med Chem, 1995).

What was measured:
[1] = substrate: COc1cccc2c1C(=O)c1c(O)c3c(c(O)c1C2=O)C[C@@](O)(C(=O)CO)C[C@@H]3OC1CC(NC(=O)OCC2=C(C(=O)O)N3C(=O)[C@@H](NC(=O)CCCC(=O)O)[C@H]3SC2)C(O)C(C)O1; assay: The kinetic constant(Km) value as spectrophotometrically by using Bacillus cereus beta-lactamase (BCbL) enzyme as catalyst
How it was run: (§1)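 Spectrophotometric hydrolysis at 23 °C in PBS with 12.5 μg/mL BSA. EClbL was used at 0.1 μg/mL; BCbL and ECbL at 1.0 μg/mL. […] Initial velocities were linear over 1 min.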

[2] = substrate: COc1cccc2c1C(=O)c1c(O)c3c(c(O)c1C2=O)C[C@@](O)(C(=O)CO)C[C@@H]3OC1CC(NC(=O)OCC2=C(C(=O)O)N3C(=O)[C@@H](NC(=O)CCCC(=O)O)[C@H]3SC2)C(O)C(C)O1; assay: The kinetic constant(Km) value as spectrophotometrically by using Escherichia coli TEM-1 beta-lactamase (ECbL) enzyme as catalyst; how it was run: as §1
[3] = substrate: COc1cccc2c1C(=O)c1c(O)c3c(c(O)c1C2=O)C[C@@](O)(C(=O)CO)C[C@@H]3OC1CC(NC(=O)OCC2=C(C(=O)O)N3C(=O)[C@@H](NC(=O)CCCC(=O)O)[C@H]3SC2)C(O)C(C)O1; assay: The kinetic constant(Km) value as spectrophotometrically by using Enterobacter cloacae P99 beta-lactamase (ECIbL) enzyme as catalyst
How it was run: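 Initial-velocity kinetics at 23 °C in PBS with 12.5 μg/mL bovine serum albumin. […] Hydrolysis followed by absorbance change at 230 nm or 260 nm, linear over 1 min. Km from direct linear plots, mean of at least three independent experiments.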

B1: Metallo-beta-lactamase type 2 (Bacillus cereus), P14488 (protein)
chain: MKNTLLKLGVCVSLLGITPFVSTISSVQAERTVEHKVIKNETGTISISQLNKNVWVHTELGYFSGEAVPSNGLVLNTSKGLVLVDSSWDDKLTKELIEMVEKKFKKRVTDVIITHAHADRIGGMKTLKERGIKAHSTALTAELAKKNGYEEPLGDLQSVTNLKFGNMKVETFYPGKGHTEDNIVVWLPQYQILAGGCLVKSASSKDLGNVADAYVNEWSTSIENVLKRYGNINLVVPGHGEVGDRGLLLHTLDLLK
Q: With B1 as the protein, how does the Km [1] read?
A: 56 µM

B2: Beta-lactamase TEM (Escherichia coli), P62593 (protein)
chain: MSIQHFRVALIPFFAAFCLPVFAHPETLVKVKDAEDQLGARVGYIELDLNSGKILESFRPEERFPMMSTFKVLLCGAVLSRVDAGQEQLGRRIHYSQNDLVEYSPVTEKHLTDGMTVRELCSAAITMSDNTAANLLLTTIGGPKELTAFLHNMGDHVTRLDRWEPELNEAIPNDERDTTMPAAMATTLRKLLTGELLTLASRQQLIDWMEADKVAGPLLRSALPAGWFIADKSGAGERGSRGIIAALGPDGKPSRIVVIYTTGSQATMDERNRQIAEIGASLIKHW
Q: How did the Km [2] turn out when B2 was run?
A: 73 µM

B3: Beta-lactamase (Enterobacter cloacae), P05364 (protein)
chain: MMRKSLCCALLLGISCSALATPVSEKQLAEVVANTITPLMKAQSVPGMAVAVIYQGKPHYYTFGKADIAANKPVTPQTLFELGSISKTFTGVLGGDAIARGEISLDDAVTRYWPQLTGKQWQGIRMLDLATYTAGGLPLQVPDEVTDNASLLRFYQNWQPQWKPGTTRLYANASIGLFGALAVKPSGMPYEQAMTTRVLKPLKLDHTWINVPKAEEAHYAWGYRDGKAVRVSPGMLDAQAYGVKTNVQDMANWVMANMAPENVADASLKQGIALAQSRYWRIGSMYQGLGWEMLNWPVEANTVVEGSDSKVALAPLPVAEVNPPAPPVKASWVHKTGSTGGFGSYVAFIPEKQIGIVMLANTSYPNPARVEAAYHILEALQ
Q: For B3, which Km [3] is on record?
A: 83 µM
